Laboratory results reported in the EternaBench riboswitch data.

Tests used:
[1] = tested on: MS2 coat protein; experiment: apparent Kd, MS2 coat protein; higher = weaker binding; RNA-MaP array; tryptophan 2.4 mM where present
Procedure, shortened: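 Two titrations, one without ligand and one with constant ligand, were run with SNAP-549-labelled MS2 coat protein from 0.7 or 1.5 nM, doubling to 3 µM. The targets were designs transcribed by stalled E. coli RNA polymerase on Illumina sequencing-chip clusters, in 100 mM Tris-HCl pH 7.5, 80 mM KCl, 4 mM MgCl2, BSA, DTT, yeast tRNA and Tween-20. The apparent Kd is the median of filtered per-cluster binding-curve fits, with green signal normalised to red-channel RNA signal and control-cluster median Fmax.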

[2] = tested on: MS2 coat protein; experiment: apparent Kd, MS2 coat protein; higher = weaker binding; RNA-MaP array
Procedure, shortened: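 Fluorescently labeled MS2 coat protein, from 1.5 nM to 3 μM, was incubated at room temperature with designed RNAs transcribed on an Illumina sequencing chip from sequenced DNA templates. Times ran from 0.8–1.5 h at the lowest concentrations to 10–20 min at the highest, in Tris-HCl pH 7.5 buffer with KCl, MgCl2, BSA, DTT, tRNA and Tween20, with or without input ligand. Each apparent Kd is the median of per-cluster binding-curve fits, and designs with fewer than 10 measured clusters were excluded.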

[3] = designed as: OFF switch for tryptophan, no ligand
[4] = ligand present: tryptophan, designed as: OFF switch for tryptophan
[5] = designed as: ON switch for tryptophan, no ligand
[6] = ligand present: tryptophan, designed as: ON switch for tryptophan
[7] = designed as: ON switch for flavin mononucleotide, no ligand
[8] = ligand present: flavin mononucleotide, designed as: ON switch for flavin mononucleotide
[9] = designed as: OFF switch for flavin mononucleotide, no ligand
[10] = ligand present: flavin mononucleotide, designed as: OFF switch for flavin mononucleotide

Sequence	apparent Kd [1, 3]	apparent Kd [1, 4]	apparent Kd [1, 5]	apparent Kd [1, 6]	also measured
GUUGGACUUUCGGCCGCCACUGAGAGAGUCAUGUGAACAUGAGGAUCACCCAUGUAAUAUAUAUACAGGACCGGGAGGGUUGUAA	13.3 nM	9.9 nM	–	–	–
ACUUCGCAUAGGAAAACUAUGUGAAGAAAUCGAGGACCGGUACGGCCGCCACUCGUCCUCAACAUGAGGAUCACCCAUGUAAUAA	20.1 nM	37.8 nM	–	–	–
GGAGUAGGAAACUAUUCCAAUCCUCGUGAACGAGGACCGGUACGGCCGCCACUCGAUAAAUAAAUACAUGAGGAUCACCCAUGUU	68.8 nM	118 nM	–	–	–
AACAUGAGGAUCACCCAUGUACCUUUCGAUCGAGGACCGGUACGGCCGCCACUCGAAAACAUGAGGAUCACCCAUGUUCAACAGG	–	–	145 nM	87.4 nM	–
AAGCGGGCGACGGCCGCCACUUGCCUGUAAUUAGAGAAGGCACAUGAGGAUCACCCAUGUCCCGCAAGGACCGGGUUGCCUCACU	–	–	417 nM	84.5 nM	–
UAAACUACACAUGAGGAUCACCCAUGUGGCCGAGGACCGGUACGGCCGCCACUCGUGUGUUAAUAAAAGAACUGCAAGGUUCUUC	–	–	174 nM	73.1 nM	–
AGCAACAAGUCGGCCGCCACUCAUUUAACAUGAGGAUCACCCAUGUGAAUAACAUGAUUGUAAUAGAGGACCGGGACAGUUGCAU	–	–	62.5 nM	31 nM	–
ACGUGGAAAAUUUGUGGUGCUGCCUCAGGCCGAGGACCGGUACGGCCGCCACUCGUACAUGAGGAUCACCCAUGUCGAGUCACUG	25.4 nM	22.2 nM	–	–	–
CGUAUUGGAAACAGUACGAGUGAUCCGGUCCGAGGACCGGUACGGCCGCCACUCGAAAUUAAUAAACAUGAGGAUCACCCAUGUA	17.8 nM	26.8 nM	–	–	–
GGCACAUAGUCGGCCGCCACUAGAAUAAGAUGGAAUAACAUGAGGAUCACCCAUGUAAAAGGGACUAGGACCGGGACUAUGUGCC	13.7 nM	11.9 nM	–	–	–
AACAUGAGGAUCACCCAUGUCCCAUGUGAACGAGGACCGGUACGGCCGCCACUCGAAUGAGGCGGCACAUGAGGAUCACCCACAU	–	–	131 nM	196 nM	–
UUAUAAGUACCGGUCCUCAGAUCCUCAUGACGAGGACCGGUACGGCCGCCACUCGAAACAUGAGGAUCACCCAUGUAAUAACACU	23.1 nM	19.9 nM	–	–	–
GAUUUAACAAAAGUUAGAUCAGUGGGUGAACGAGGACCGGUACGGCCGCCACUCGGACAUGAGGAUCACCCAUGUCCAUGUGAAA	17.8 nM	43.1 nM	–	–	–
UUACACAUCUCGGCCGCCACUGGCUUCAAAAUAAUGUGUACAUGAGGAUCACCCAUGUCCGAGCUCAGGACCGGGAGCAAAGAAG	–	–	26.7 nM	27.1 nM	–
GGUGUAAUUGACUCUUUGUUUUAUUUGUAACGAGGACCGGUACGGCCGCCACUCGAUAUUCACAUGAGGAUCACCCAUGUUAGCU	20.1 nM	20.4 nM	–	–	–
CAUGUGAAAAUAAGAAGAAGAAGAAUAAAUCGAGGACCGGUACGGCCGCCACUCGUCGAAUCACAUGAGGAUCACCCAUGUAGCC	65.1 nM	50.9 nM	–	–	–
AGGUACAGCAGGUGAUUCUGGCUGUACCAACGAGGACCGGUACGGCCGCCACUCGAAUAAACAUGAGGAUCACCCAUGUACAAAU	–	–	24.6 nM	21.6 nM	–
UGUCAGCGAAAGUUGACAUGUUGAACCGGUCGAGGACCGGUACGGCCGCCACUCGAUCUCUCGUACAUGAGGAUCACCCAUGUCG	–	–	11.5 nM	10.7 nM	–
GGCGCUACGCCGGUACAUGAGGAUCACCCAUGUCCAUAUGUAAGAAGGUCUGGCGGGACGACAAAGAAGGAUAUUACAGAUUGC	–	–	–	–	apparent Kd [2, 7]: 33.7 nM; apparent Kd [2, 8]: 24.9 nM
UUCAUGUUAGGAUAUAGUGUAAGAGCGGGCGGGACUCUAUUCUAGAAGGAACAUGAGGAUCACCCAUGUUAAGG	–	–	–	–	apparent Kd [2, 9]: 213 nM; apparent Kd [2, 10]: 124 nM
ACCCGAGAUACAGGAUAUGCGUCCGCGUGAGCCAUGGUUAAAGCACAUGAGGAUCACCCAUGUUGGCAGAAGGGAAUCUCAUGA	–	–	–	–	apparent Kd [2, 9]: 53.7 nM; apparent Kd [2, 10]: 19.3 nM
GAAAGAUGAGGAUAUACAUGAGGAUCACCCAUGUGAUUAAAUUGAACACCGAAUUACUGUAGAAGGCAUAAACC	–	–	–	–	apparent Kd [2, 9]: 19.9 nM; apparent Kd [2, 10]: 16.8 nM
ACCGGCACCUAGGAUACCAGAUCCACAACAAACAUGAGGAUCACCCAUGUAUAAAGUGGUAUCCCUUGGCAGCCUGUGACAAUCG	–	–	–	–	apparent Kd ([2]; designed as: ON switch for theophylline, no ligand): 16.5 nM; apparent Kd ([2]; ligand present: theophylline, designed as: ON switch for theophylline): 14.8 nM
AGACUUAGACAAGGAUAUGGUGAGGCCACCUUACAUGAGGAUCACCCAUGUCUAGAGAUCCUGUGCCAGAAGGUGUAGUUGGAC	–	–	–	–	apparent Kd [2, 7]: 312 nM; apparent Kd [2, 8]: 75.7 nM
AAGCCACAUGAGGAUCACCCAUGUGAGGAUAUUCAUCUAGAUCAACAAGACACGGAUAGAAGAAGGCACGGUGG	–	–	–	–	apparent Kd [2, 9]: 14 nM; apparent Kd [2, 10]: 29.5 nM
UAAGUACGACAGAAGGGAUGAAAUUAUAACAAAUCAGGAUAUGUGAGUUACCAAUGCAAGCAUUACAUGAGGAUCACCCAUGUG	–	–	–	–	apparent Kd [2, 7]: 16.9 nM; apparent Kd [2, 8]: 10.1 nM
